# Measurements from ChEMBL document CHEMBL4251639, “Identification of novel 2-benzoxazolinone derivatives with specific inhibitory activity against the HIV-1 nucleocapsid protein” (Eur J Med Chem, 2018).
# Activity calls are given as the source filed them. The calls are words filed in the database; no cut-off is given here.
# What was measured:
# [1] = system: Human immunodeficiency virus 1; assay: (§1) Inhibition of HIV-1 nucleocapsid protein (12 to 55 residues) assessed a sreduction in TAR29/cTAR29 duplex formation preincubated for 15 mins followed by TAR29/cTAR29 addition and measured after 15 mins by nucleocapsid annealing mediated electrophoresis assay
# How it was run: (§2)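 TAR29 and cTAR29 hairpins folded separately (95°C 5 min, slow cooling) in Tris 25 mM, NaCl 30 mM, Mg(ClO4)2 0.2 mM, pH 7.5. NC(12–55, LAI strain; final 8 μM) preincubated with compound (DMSO ≤2%) 15 min at room temperature. Then 1 μM each hairpin added, 15 min at room temperature. Stopped with SDS/EDTA loading buffer; duplex resolved on native 12% PAGE. IC50 from Hill fit, triplicates.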
# [2] = as §1; design: species or system Human immunodeficiency virus 1; how it was run: as §2
# [3] = Inhibition of HIV-1 nucleocapsid protein (11 to 55 residues) chaperone activity assessed as reduction in nucleocapsid-induced Alexa488-labeled TAR55AD nucleic acid destabilization using Dabcyl as quencher by spectrofluorimetry based nucleic acid destabilization assay; design: species or system Human immunodeficiency virus 1
# How it was run: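 Preformed complex of 100 nM cTAR55 (5'-Alexa488, 3'-Dabcyl) and 1000 nM NC(11–55, MAL strain, Zn-loaded) in Tris 25 mM, NaCl 30 mM, MgCl2 0.2 mM, pH 7.5. Compound titrated in (25–500 μM); emission spectra taken at 480 nm excitation, 20°C. Inhibition calculated relative to cTAR alone and cTAR+NC, corrected for dilution and compound fluorescence. IC50 from Hill dose-response fit, triplicates.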
# [4] = system: Human immunodeficiency virus 1; assay: Inhibition of HIV-1 nucleocapsid protein (11 to 55 residues) assessed as reduction in dTAR55/cTAR55AD nucleic acid annealing at 200 uM by Alexa488 dye-based fluorimetric analysis
# How it was run: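 Pseudo-first-order annealing: 10 nM cTAR55 (5'-Alexa488, 3'-Dabcyl) and 100 nM dTAR55, each premixed with 8-fold NC(11–55, MAL strain, Zn-loaded). Buffer was Tris 25 mM, NaCl 30 mM, MgCl2 0.2 mM, pH 7.5, with 1% DMSO. Compound added to the dTAR55/NC mix. Fluorescence read at 480/519 nm, 20°C; rate constant from mono-exponential fit.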
# [5] = system: Human immunodeficiency virus 1; assay: Antiviral activity against HIV1 NL4-3 infected in human TZM-bl cells measured after 2 days by luciferase reporter gene based monocycle infection assay; type: functional, organism-based; settings: Human immunodeficiency virus 1, NL4-3, TZM-bl, 48 h
# How it was run: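 TZM-bl cells (30,000/well) were infected with an NL4-3 stock in the presence of serial five-fold compound dilutions from 5 nM to 400 μM. Plates were held at 37°C, 5% CO2, for two days. Cells were then lysed and luciferase was read as RLU. IC50 was fitted from per-well RLU with a 95% confidence interval.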
# [6] = system: Human immunodeficiency virus 1; assay: Antiviral activity against HIV1 NL4-3 infected in human MT2 cells incubated for 72 hrs followed by reinfection in human TZM-bl cells measured after 48 hrs by luciferase reporter gene based bicycle infection assay; type: functional, organism-based; settings: Human immunodeficiency virus 1, NL4-3
# How it was run: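 This is a two-cycle format. MT-2 cells (50,000/well) were infected with NL4-3 alongside five-fold compound dilutions (5 nM–400 μM) and kept 72 h at 37°C, 5% CO2. Supernatant carrying first-round virus then infected TZM-bl cells (30,000/well) for 48 h under the same conditions. Luciferase RLU gave the IC50 with a 95% confidence interval.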
# [7] = system: TZM; assay: Cytotoxicity against human TZM-bl cells after 48 hrs by CellTiter-Glo reagent-based assay; type: cell-based
# How it was run: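 Viability was measured by CellTiter-Glo ATP luminescence. TZM-bl cells (15,000/well) were incubated 48 h at 37°C, 5% CO2, with serial two-fold compound dilutions from 3.1 to 400 μM. Medium was then replaced by reagent, shaken 10 min, and luminescence read. TD50 was derived from RLU normalised to untreated cells (100% viability), with a 95% confidence interval.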
# [8] = Selectivity index, ratio of IC50 for human TZM-bl cells to IC50 for HIV1 NL4-3 infected in human TZM-bl cells; type: toxicity, cell-based; settings: uninfected versus infected with HIV1 NL4-3, read-out: Ratio IC50
# How it was run: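 Selectivity index from TD50 in TZM-bl cells and IC50 from the MonoCycle assay. […] MonoCycle IC50: 30,000 TZM-bl cells/well infected with NL4-3 with five-fold dilutions 5 nM–400 μM; luciferase RLU read after two days.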
# [9] = Selectivity index, ratio of IC50 for human MT2 cells to IC50 for HIV1 NL4-3 infected in human MT2 cells; type: toxicity, cell-based; settings: uninfected versus infected with HIV1 NL4-3, read-out: Ratio IC50
# How it was run: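 Selectivity index from TD50 in MT-2 cells and IC50 from the BiCycle assay. […] BiCycle IC50: MT-2 cells infected with NL4-3 with compound for 72 h; supernatant then transferred to TZM-bl cells, luciferase read after 48 h.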
# [10] = system: MT2; assay: Cytotoxicity against human MT2 cells after 72 hrs by CellTiter-Glo reagent-based assay; settings: MT2, 72 h
# [11] = system: Human immunodeficiency virus 1; assay: Binding affinity to HIV-1 nucleocapsid protein (1 to 55 residues) at 5 uM incubated for 30 mins by ESI-MS method
# [12] = system: Human immunodeficiency virus 1; assay: Binding affinity to HIV-1 nucleocapsid protein (1 to 55 residues) assessed as fractional protein occupancy ratio at 5 uM incubated for 30 mins by ESI-MS method
smiles,measurement,setting,value
Cc1cc(COc2ccc(Cl)cc2C(N)=O)no1,inhibition,[1],inactive
CC(=O)c1sc(NS(=O)(=O)c2ccc3[nH]c(=O)[nH]c3c2)nc1C,IC50,[2],Not Active
COc1ccc(C(C)(C)C)cc1NS(=O)(=O)c1ccc2[nH]c(=O)[nH]c2c1,IC50,[2],Not Active
COc1ccccc1NC(=O)CCNS(=O)(=O)c1ccc2nc(O)oc2c1,IC50,[2],Not Active
O=c1cc(Cc2nnc(S)n2-c2ccc(Cl)cc2)[nH]c(=O)[nH]1,inhibition,[1],Active
O=c1[nH]c2ccc(S(=O)(=O)Nn3cnnc3)cc2o1,IC50,[2],Not Active
Cc1cc(CCCNc2nnnn2-c2ccccc2)n[nH]1,inhibition,[1],inactive
N#Cc1ccc(CSc2nc3[nH]ncc3c(=O)[nH]2)cc1,inhibition,[1],inactive
O=C(O)CCC1NC(=O)N(Cc2ccccc2)C1=O (configuration not stated),inhibition,[1],inactive
NC(=O)c1ccc(CNC(=O)Cn2ccc(=O)[nH]c2=O)cc1,inhibition,[1],inactive
O=c1[nH]c2ccc(S(=O)(=O)Nc3cc(-c4ccccc4)no3)cc2[nH]1,IC50,[2],Not Active
O=C(COc1cccc(Cl)c1Cl)N1CCNC1=O,inhibition,[1],inactive
N=C(N)c1ccc(N2CCCCC2)cc1,inhibition,[1],inactive
CS(=O)(=O)N1CCc2cc(NS(=O)(=O)c3ccc4[nH]c(=O)oc4c3)ccc21,IC50,[2],Not Active
O=c1[nH]c2cc(S(=O)(=O)Nc3ccc4[nH]ncc4c3)ccc2o1,IC50,[2]; read-out: IC50,20 µM
same,IC50,[3],210 µM
same,inhibition,[4],40%
same,IC50,[5],30.6 µM
same,IC50,[6],36.4 µM
same,TD50,[7],155 µM
same,selectivity ratio,[8],5.1
same,selectivity ratio,[9],3.8
same,IC50,[10],140 µM
same,Activity,[11],Active
same,Ratio,[12],0.16
COc1cccc(CNn2cnnc2S)c1OCc1ccccc1,inhibition,[1],inactive
Nc1cccc(C(=O)NCCCC(=O)O)c1,inhibition,[1],inactive
O=C(CO)N1CCCC(c2[nH]ncc2Cc2ccccc2)C1 (configuration not stated),inhibition,[1],inactive
O=C1N=NC(=S)N1c1ccc(Cl)c(Cl)c1,inhibition,[1],Active
O=C(O)C1CCN(c2ncnc3nc[nH]c23)CC1,inhibition,[1],inactive
O=C(O)c1ccc(NS(=O)(=O)c2ccc3[nH]c(=O)[nH]c3c2)cc1O,IC50,[2],Not Active
Cc1ccc(NS(=O)(=O)c2ccc3oc(=O)[nH]c3c2)c(C)c1,Activity,[11],Active
same,Ratio,[12],0.06
O=C(CSc1ccccn1)c1ccc(O)c(O)c1,inhibition,[1],inactive
Cc1cc(C)n(CCOC(=O)c2ccc(N3CCNC3=O)cc2)n1,inhibition,[1],inactive
Cc1nc(CN(C)S(=O)(=O)c2cc3[nH]c(=O)[nH]c3cc2Br)no1,IC50,[2],Not Active
CC(CCc1ccccc1)NC(=O)c1ccc[nH]c1=O (configuration not stated),inhibition,[1],inactive
COc1cccc(-n2c(CCn3cccn3)n[nH]c2=O)c1,inhibition,[1],inactive
O=C(Cn1[nH]cc2c(=O)ncnc1-2)NC1(c2ccccc2)CCC1,inhibition,[1],inactive
Cc1nc[nH]c1-c1nccn1CCCc1ccccc1,inhibition,[1],inactive
O=C(O)CNS(=O)(=O)c1ccc2[nH]c(=O)oc2c1,IC50,[2],Not Active
N=C(N)NS(=O)(=O)c1ccc2[nH]c(=O)oc2c1,IC50,[2]; read-out: IC50,203 µM
COc1ccc2[nH]c(C(N)=O)cc2c1,inhibition,[1],inactive
c1ccc(-c2ccnc3[nH]ccc23)c(OCCn2ccnc2)c1,inhibition,[1],inactive
O=C(CCC1NC(=O)c2ccccc21)Nc1nc[nH]n1 (configuration not stated),inhibition,[1],inactive
COc1ccc(O)c(C(=O)c2cnc3[nH]c(=O)[nH]c(=O)c3c2)c1,inhibition,[1],inactive
O=C1CN(C(=O)Cc2n[nH]c(=O)c3ccccc23)CCN1,inhibition,[1],inactive
CSCCC(NS(=O)(=O)c1ccc2[nH]c(=O)oc2c1)C(=O)O (configuration not stated),IC50,[2],Not Active
N#Cc1cnc(SCc2cccc(C(N)=O)c2)nc1N,inhibition,[1],inactive
NC(=O)c1ccn(COc2ccccc2F)n1,inhibition,[1],inactive
O=c1[nH]c2ccc(S(=O)(=O)Nc3cc(C(F)(F)F)ccc3Cl)cc2o1,IC50,[2]; read-out: IC50,179 µM
same,Activity,[11],Active
Cc1cc2[nH]c(=O)oc2cc1S(=O)(=O)NN1CCc2c(nc[nH]c2=O)C1,IC50,[2]; read-out: IC50,170 µM
same,Activity,[11],Active
O=c1[nH]c2ccc(S(=O)(=O)O)cc2[nH]1,IC50,[2],Not Active
Cc1ccc(-c2nn(CCC(=O)O)cc2/C=C2\SC(=N)NC2=O)cc1,inhibition,[1],inactive
O=C(O)c1ccc2c(c1)CCN2S(=O)(=O)c1ccc2[nH]c(=O)oc2c1,IC50,[2]; read-out: IC50,163 µM
same,Activity,[11],Active
Cc1nc2c(c(=O)[nH]1)CCN(S(=O)(=O)c1cccc3nsnc13)C2,inhibition,[1],inactive
Cc1ccc(NC(=O)CCn2c(=O)[nH]c3cc(S(=O)(=O)N4CCCC4)ccc32)cc1,IC50,[2],Not Active
O=c1[nH]c2ccc(S(=O)(=O)Nc3ccc(S(=O)(=O)NCC(F)(F)F)cc3)cc2o1,IC50,[2],Not Active
COc1ccccc1-c1nccn1CCc1n[nH]c(=O)[nH]1,inhibition,[1],inactive
